This is a sample that favours compounds with a hit; in the whole collection about 1.9% have one here.
Tb hexokinase – Trypanosoma brucei hexokinase 1 inhibitors, primary screen, biochemical, G6PDH-coupled NADH absorbance, MLSCN library; recombinant TbHK1, G6PDH-coupled NADH A340; 220,000 compounds, 0.11% hits; inhibition, % at 10 µM; AID 1430, 2008;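 active = inhibition of 50% or more in the single-dose primary screen; inactive = inhibition below 50%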
Insulin prom up – insulin promoter activators in MIN6 cells, imaging, high-content screening, mouse beta cells. 190,000 compounds, 0.3% hits. MIN6 insulin promoter-GFP reporter; hits give high values. z-score at 5 µM;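 active = z-score above 3 at 5 µM with at least 500 cells counted in the well; inconclusive = wells under 500 cells, flagged as cytotoxic or low count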
MT stabilizer – microtubule stabilizers in HeLa cells, primary screen, imaging, high-content imaging. HeLa tubulin immunostaining HCS, 24 h; share of cells brighter than vehicle mean+2SD. % tubulin-high responders, % at 10 µM. 200,000 compounds, 0.83% hits;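 active = plate Z-score above 3 for both tubulin-high and condensed-nucleus cell shares, with cell loss under 80%, at 10 µM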;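 also: anti alpha tubulin signal scored within the nucleus-defined area of each cell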
Autophagy HCS – autophagy modulators in MEF cells, primary screen, imaging, high-content, MEF GFP-LC3; 190,000 compounds, 0.98% hits; calls only at 10 µM (by protocol); MEF GFP-LC3 puncta imaging; test concentration mostly 10 µM;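 active = percentage of spot-positive cells more than 3 SD above its plate mean, without a fluorescence outlier flag or 80% toxicity; inconclusive = no clear call, values can overlap the other calls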;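 also: spot-positive cell cutoff set from DMSO-treated cells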
b-catenin transl – modulators of beta-catenin nuclear translocation, primary screen, imaging, HeLa cells, immunofluorescence, high-content | nuclear translocation activity, % at 5 µM | 190,000 compounds, 0.3% hits;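 active = nuclear translocation activity above 50% at 5 µM, with a well cell count of 50 or more; inconclusive = wells under 50 cells across six images, flagged as toxic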;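 also: per-cell ratio of nuclear to cytoplasmic median beta-catenin stain intensity; plate controls were DMSO negative control for no effect and GSK-3 inhibitor IX positive control for full effect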
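Test system: human HeLa cells, native beta-catenin. Compound dosing: 5 µM primary single dose, 0.1% DMSO, 0.02–20 µM confirmation series. Incubation: compound exposure 24 h at 37°C. Detection: beta-catenin immunostaining with DAPI counterstain, 20x imaging, 6 fields/well. Read-out basis: Nuclear/cytoplasmic beta-catenin signal ratio, % activation.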
Numbers without * were called inactive; i = inactive; ? = inconclusive; . = no result shown; + = active, no number.

SMILES	Tb hexokinase	Insulin prom up	MT stabilizer	Autophagy HCS	b-catenin transl
c1ccc(-c2cn(-c3ccccc3)c3ncnc(N4CCCCC4)c23)cc1	4	-1.9	3	i	0
CCc1ccc(OCC(=O)NC(=S)Nc2ccc(F)cc2)c(Br)c1	-13	-0.78	3	i	0
COc1ccccc1/C=C/C=N/n1c(-c2n[nH]c3c2CCC3)n[nH]c1=S	31	-0.51	.	.	62*
COc1ccc(CC(=O)Nc2cc(C)ccc2O)cc1OC	-3	-1.8	.	.	-5
O=C1C=C(Nc2ccc(O)cc2)CC(c2ccco2)C1 (configuration not stated)	-23	6.8*	46*	i	10
O=[N+]([O-])c1ccc(N/N=C/c2c[nH]c3ccccc23)cc1	1	.	4	+	1
Cc1ccc(Nc2nc3c([nH]2)c(=O)n(C)c(=O)n3C)cc1	1	3.3*	3	i	-1
O=C1CC(c2cccc([N+](=O)[O-])c2)c2cc3c(cc2N1)CCC3 (configuration not stated)	-4	-1.2	26*	i	0
COCCCNC(=O)C(C#N)c1nc2ccccc2nc1N1CCCC1 (configuration not stated)	-9	.	4	i	.
CC(C)Oc1ccccc1C1CC(=O)Nc2cc3c(cc21)OCO3 (configuration not stated)	1	-1.2	21*	i	-2
CCN(CC)c1ccc(-c2n[nH]c(=S)n2-c2ccccc2)cc1	-2	-0.53	25*	i	4
CCn1c2ccccc2c2cc(NC(=O)c3cc(OC)cc(OC)c3)ccc21	-13	-1.6	9.6*	i	11
CC(=O)NC(c1cccs1)c1cc([N+](=O)[O-])c2cccnc2c1O (configuration not stated)	2	.	4	i	0
O=S(=O)(c1ccc(Cl)cc1)c1snnc1-c1ccccc1	5	0.31	17*	i	.
O=C(N/N=C/c1cccs1)C1COc2ccccc2O1 (configuration not stated)	-7	-0.31	40*	i	11
O=C(COc1ncnc2ccccc12)NCC1CCCO1 (configuration not stated)	-6	0.53	3	+	-7
Cc1ccccc1CN1C(=O)CSc2ccc(C(=O)N3CCOCC3)cc21	-2	.	38*	i	.
Cc1cc2c(cc1C)C(c1ccccc1Br)CC(=O)N2 (configuration not stated)	-8	0.46	10	i	0
O=c1oc2ccccc2cc1-c1csc(Nc2nc3ccc(F)cc3s2)n1	0	-0.08	4	i	-3
CCOC(=O)c1sc2ncn(/N=C/c3ccc(O)c(OC)c3)c(=O)c2c1C	-41	0.26	2	i	-2
C/C(=N\NC1=NCCN1)c1ccc(N)c([N+](=O)[O-])c1	-22	0.57	.	.	2
COc1ccc(OC)c(Nc2nc3nonc3nc2N2CCCCC2)c1	-12	0.65	2	+	-1
COc1cc(NC(=O)c2ccccc2F)c(OC)cc1NC(=O)CN1CCOCC1	-6	-0.28	2	i	0
CCOc1ccc(Cl)cc1S(=O)(=O)n1cnc2ccccc21	-7	-0.61	24*	i	.
COc1ccccc1-n1cnc2cc(NCc3ccco3)ccc21	1	-1.7	32*	i	131*
SMILES	Tb hexokinase	Insulin prom up	MT stabilizer	Autophagy HCS	b-catenin transl
CC1(C)Cc2nc3sc4c(=O)n(CC(=O)NCc5ccco5)cnc4c3cc2CO1	-3	0.77	32*	i	1
COc1ccc(C(=O)N(Cc2ccccc2)Cc2cc3cc4c(cc3[nH]c2=O)OCCO4)cc1	-5	1.1	36*	i	-2
Nc1cnc(CNc2ccccc2Cl)cn1	-20	0.05	.	.	1
Cn1cc(Br)c(C(=O)Nc2sc3c(c2C#N)CCC3)n1	-10	-0.46	.	.	-2
CC(=NCCc1c(C)[nH]c2ccc(C)cc12)C1=C(O)CC(c2ccccc2)CC1=O (configuration not stated)	30	-0.36	16*	i	10
COc1ccc(NC(=O)N2CCN(c3ccc([N+](=O)[O-])cc3)CC2)cc1OC	-20	-0.62	4	i	2
COC(=O)c1c(NC(=O)/C=C/C(=O)O)sc(C)c1-c1ccc(C(C)C)cc1	1	-0.17	8	i	5
COc1cc(C(=O)Nc2nc(C)c(Cc3ccc4c(c3)OCO4)s2)cc(OC)c1OC	-8	-0.65	15*	i	16
CCCc1cc(-c2ccc(O)c(OCC)c2)c(C#N)c(N)n1	-12	-0.83	3	i	-4
O=C(N/N=C/C=C/c1ccc2c(c1)OCO2)c1ccc([N+](=O)[O-])cc1	-21	-0.21	2	i	.
O=C(Nc1nc(-c2ccc(-c3ccccc3)cc2)cs1)C1CCCO1 (configuration not stated)	-17	0.19	42*	i	.
CCOc1cc(C)c(Cl)cc1S(=O)(=O)n1cnc2ccccc21	-6	0.1	4	i	.
CCOC(=O)/C=c1\s/c(=C\c2ccc3cc(OC)ccc3c2)c(=O)n1CC(=O)NCc1ccc2c(c1)OCO2	-6	0.98	2	+	1
COc1ccccc1OCC(O)Cn1c(=N)n(Cc2ccccc2)c2ccccc21 (configuration not stated)	13	?	3	+	.
O=C(CSc1ccccc1)Nc1ccc(C(=O)Nc2ccc(O)cc2)cc1	-8	0.99	3	i	0
CC(C)OP(=O)(OC(C)C)C(O)c1cccc([N+](=O)[O-])c1 (configuration not stated)	-8	-0.54	.	.	-1
COc1cccc2cc(C(=O)NCCc3c[nH]c4ccccc34)c(=O)oc12	-7	-0.05	1	i	0
O=C(Nc1ccc(N2CCOCC2)cc1)C1(c2ccc(Cl)cc2)CCC1	0	0.7	9.9*	i	0
CC1(C)Cc2c(sc3nc4n(-c5ccccc5)cnn4c(=O)c23)CO1	-3	-0.04	.	.	1
COc1cccc(C(=O)Nc2ccccc2N2CCCC2)c1	1	-0.93	4	i	.
CC(=O)NC(Cc1ccccc1C)C(=O)NC1CCN(C(=O)c2ccc(C)cc2)CC1 (configuration not stated)	2	-0.4	1	+	0
O=C(O)CCCNc1ccc([N+](=O)[O-])c(NCCCC(=O)O)n1	-10	.	2	i	1
CSc1nnc2c3cc(F)ccc3n(Cc3ccccc3)c2n1	.	0.16	.	.	-4
CCOCCc1nnc(NC(=O)Cc2c(F)cccc2Cl)s1	1	.	2	i	0
COc1ccc(NS(=O)(=O)c2cc(NC(=O)c3cc(F)c(F)c(F)c3F)ccc2N2CCCC2)cc1	-6	-0.25	.	.	0
CCOC(=O)c1ccc(NC2=CC(=O)CC(c3ccco3)C2)cc1 (configuration not stated)	-18	-0.22	3	i	-1
N#Cc1c(Cl)nsc1NC(=O)c1ccccc1	-14	-2.5	3	+	9
N#Cc1c(NC(=O)/C=C/c2ccco2)sc2c1CCCC2	-15	-1.1	5	i	106*

Bioassay records deposited in PubChem by several laboratories.
